Test results from ChEMBL document CHEMBL1156823, “Design and synthesis of novel quinone inhibitors targeted to the redox function of apurinic/apyrimidinic endonuclease 1/redox enhancing factor-1 (Ape1/ref-1)” (J Med Chem, 2010).
Activity calls are given as the source filed them. The calls are words filed in the database; no cut-off is given here.

Columns and labels:
[1] = molecular target: T1, DNA repair nuclease/redox regulator APEX1 (Homo sapiens, UniProt P27695); assay: Inhibition of Ape1/ref-1 endonuclease activity up to 100 uM
[2] = Growth inhibition of human Hey-C2 cells after 72 hrs by MTS assay; type: functional; details: Hey-C2, 72 h
Outline: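 Hey-C2 ovarian cancer cells grown in RPMI 1640 with 10% fetal calf serum; 2–4,000 cells per well in triplicate, adhered overnight, then exposed to drug for 72 h at 37 °C. MTS reagent (0.05 mg/mL) added for 4 h at 37 °C, absorbance read at 490 nm, normalized to media-alone wells. GI50 is the average of three experiments.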

[3] = molecular target: T1, DNA repair nuclease/redox regulator APEX1; assay: Inhibition of Ape1/ref-1 redox activity in presence of 0.02 mM DTT and human Hey-C2 cells nuclear extracts by EMSA; type: cell-free
Outline: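 Purified Ape1 reduced with 1.0 mM DTT at 37 °C for 10 min, then diluted in PBS. Poly(dI-dC) added for 5 min, then HEX-labeled AP-1 consensus duplex (0.1 pmol) for 30 min at room temperature. Final DTT 0.02 mM.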

T1 sequence (P27695 whole entry): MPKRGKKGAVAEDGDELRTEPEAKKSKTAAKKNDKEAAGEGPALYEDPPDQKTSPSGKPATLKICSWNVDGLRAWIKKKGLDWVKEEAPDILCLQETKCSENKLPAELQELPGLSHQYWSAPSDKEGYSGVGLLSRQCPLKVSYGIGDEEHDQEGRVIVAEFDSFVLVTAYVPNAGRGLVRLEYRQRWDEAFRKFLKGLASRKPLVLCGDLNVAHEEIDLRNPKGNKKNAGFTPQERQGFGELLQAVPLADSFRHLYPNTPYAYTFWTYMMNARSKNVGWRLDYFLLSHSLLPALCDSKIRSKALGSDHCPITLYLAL

SMILES	inhibition [1]	GI50 [2]	IC50 [3]
CCCCCCCCC/C(=C\C1=C(C)C(=O)C(OC)=C(OC)C1=O)C(=O)NCCO	inactive	35 µM	
COC1=C(OC)C(=O)C(/C=C/C(=O)O)=C(C)C1=O	inactive	250 µM	
COCC/C(=C\C1=C(C)C(=O)c2ccccc2C1=O)C(=O)O	inactive	30 µM	
C/C(=C\C1=C(F)C(=O)c2ccccc2C1=O)C(=O)O	inactive	50 µM	
C/C(=C\C1=C(Cl)C(=O)c2ccccc2C1=O)C(=O)NCCO	inactive	8 µM	1 µM
COCC/C(=C\C1=C(Cl)C(=O)c2ccccc2C1=O)C(=O)O	inactive	30 µM	
CCCC/C(=C\C1=C(C)C(=O)C(OC)=C(OC)C1=O)C(=O)O	inactive	85 µM	
COCC/C(=C\C1=C(Br)C(=O)c2ccccc2C1=O)C(=O)O	inactive	25 µM	1 µM
COC1=C(/C=C(\C)C(=O)O)C(=O)c2ccccc2C1=O	inactive	40 µM	1 µM
COC1=C(OC)C(=O)C(/C=C(\C)C(=O)O)=C(C)C1=O	inactive	130 µM	
O=C(O)CCC1=C(Br)C(=O)c2ccccc2C1=O	inactive	15 µM	
CSC1=C(/C=C(\C)C(=O)O)C(=O)c2ccccc2C1=O	inactive	30 µM	
CCCCCCCCC/C(=C\C1=C(C)C(=O)C(OC)=C(OC)C1=O)C(=O)O [APX-3330]	inactive	35 µM	
C/C(=C\C1=C(Br)C(=O)c2ccccc2C1=O)C(=O)O		13 µM	
C/C(=C/C1=C(Cl)C(=O)c2ccccc2C1=O)C(=O)O	inactive	30 µM	2 µM
COC1=C(OC)C(=O)C(/C=C(\C)C(=O)O)=C(Cl)C1=O	inactive	45 µM	3 µM
COCC/C(=C\C1=C(C)C(=O)C(OC)=C(OC)C1=O)C(=O)O	inactive	200 µM	
C/C(=C\C1=CC(=O)c2ccccc2C1=O)C(=O)O	inactive	20 µM	3 µM
C/C(=C\C1=C(Cl)C(=O)c2ccccc2C1=O)C(=O)O	inactive	15 µM	
CC1=C(/C=C(\C)C(=O)O)C(=O)c2ccccc2C1=O	inactive	45 µM	
